Tn7 DDE FP: inhibitors of Tn7 peptide binding to fibrin DD(E), primary screen, biochemical, fluorescence polarization, human fibrin, Tn7 probe | Fibrinogen beta chain (Homo sapiens), P02675 | FP displacement of FITC-Tn7 peptide from fibrin DD(E); 0% = median of compound wells per plate | inhibition, % at 8.3 µM | 0.13% of 370,000 active | AID 720508, 2013;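 active = inhibition above the mean of compounds falling within the control limits plus 3 SD of them, cut at about 14% in these data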
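Assay system: Human fibrin DD(E) protein | Medium: Tris buffer with calcium and detergent, pH 7.8 | Reagent: 0.1 µM fluorescent Tn7 | Compound dosing: Single point at 8.3 µM | Times: 10 min preincubation, 3 h with tracer, room temperature | Detection: Fluorescence polarization of the labelled Tn7 tracer | Controls: Aha-Tn7 high control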
DDE Tn6 FP inh: inhibitors of Tn6 peptide binding to fibrin DD(E), primary screen, biochemical, fluorescence polarization, human fibrin, Tn6 probe | Fibrin DD(E) TRITC-Tn6 fluorescence polarization displacement | inhibition, % at 8.3 µM | 0.21% of 370,000 active;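 active = inhibition above a per-campaign cutoff: mean of compounds within control limits plus 3 SD, cut at about 15% in these data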
SIAE primary: human SIAE inhibitors, primary screen, biochemical, fluorescence polarization, FP-Rh probe, 1536-well HTS; Sialate O-acetylesterase (Homo sapiens), Q9HAT2; SIAE FP-Rh probe binding; inhibition, % at 9.66 µM; 0.69% of 370,000 active; AID 1053197, 2014;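 active = inhibition above a cutoff: mean of compounds within the control limits plus 3 SD of those, cut at about 17% in these data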
Target sequence (Q9HAT2 whole entry, looked up): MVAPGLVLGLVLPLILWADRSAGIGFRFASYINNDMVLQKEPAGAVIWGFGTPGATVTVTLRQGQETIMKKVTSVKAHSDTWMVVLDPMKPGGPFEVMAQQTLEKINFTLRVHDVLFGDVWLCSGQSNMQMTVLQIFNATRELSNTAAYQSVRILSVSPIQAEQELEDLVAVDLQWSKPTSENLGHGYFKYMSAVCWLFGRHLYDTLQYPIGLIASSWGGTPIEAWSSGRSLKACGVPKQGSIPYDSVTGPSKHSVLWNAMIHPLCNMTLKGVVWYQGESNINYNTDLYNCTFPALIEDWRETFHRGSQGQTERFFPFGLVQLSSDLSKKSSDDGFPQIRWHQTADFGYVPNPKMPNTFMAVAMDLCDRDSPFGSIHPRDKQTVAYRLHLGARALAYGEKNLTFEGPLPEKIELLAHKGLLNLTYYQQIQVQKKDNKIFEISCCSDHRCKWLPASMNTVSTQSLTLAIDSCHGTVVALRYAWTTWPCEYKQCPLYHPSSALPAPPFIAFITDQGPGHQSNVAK
ABHD4 inh: ABHD4 inhibitors, primary screen, biochemical, fluorescence polarization, mouse; (Lyso)-N-acylphosphatidylethanolamine lipase (Mus musculus), Q8VD66; 0.54% of 370,000 active; inhibition, % at 8.92 µM; purified mABHD4, FP-Rh probe fluorescence polarization;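 active = inhibition exceeding the mean over every tested compound plus 3 SD, cut at about 30% in these data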
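Assay system: wild-type mouse ABHD4 protein; compound: single nominal dose of 8.92 µM, 0.89% DMSO final; schedule: 45 min + 60 min at 25 °C; measured by: FP readout, ex 525 nm / em 598 nm; evaluation: % inhibition of FP-Rh probe binding versus controls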
HTRA1 inh: HTRA1 serine protease inhibitors, primary screen, biochemical, fluorescence polarization, HTS | Q92743 | recombinant HTRA1, FP-rhodamine activity-based probe | inhibition, % at 5.96 µM | 0.5% of 340,000 active; in the data active = inhibition above about 36%
TCR CD3 inh: inhibitors of human TCR-CD3 interaction, primary screen, biochemical, fluorescence, TAMRA-labeled TCR probe | inhibition, % at 9.4 µM | T-cell receptor (TCR) | 0.37% of 360,000 active; in the data active = inhibition above about 19%;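 also: recombinant mutant TCR 2C K166C tagged with TAMRA read by polarization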
Tn6 DDE ctr: counter-screen hit for Tn6 peptide-fibrin DD(E) binding disruption; shares compounds with DDE Tn6 FP inh; TRITC-Tn6 fluorescence polarization displacement; 0% = median of compound wells, not DMSO; inhibition, % at 8.3 µM; 2% of 680 active;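 active = inhibition above the mean of test compounds lying between the control limits plus 3 SD of those, cut at about 14% in these data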
DDE Tn6 confirm: inhibitors of Tn6 peptide binding to fibrin DD(E), confirmation, biochemical, fluorescence polarization, human fibrin, Tn6 probe | shares compounds with DDE Tn6 FP inh | FP displacement of TRITC-Tn6 peptide from DD(E); 0% = per-plate median of test wells | inhibition, % at 8.3 µM | 10% of 680 active;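 active = inhibition above the mean of compounds lying within the control limits plus 3 SD, cut at about 16% in these data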
ABHD4 confirm: ABHD4 inhibitors, retest, confirmation, biochemical, fluorescence polarization, mouse. purified mABHD4, FP-Rh probe fluorescence polarization. inhibition, % at 8.92 µM. shares compounds with ABHD4 inh. 55% of 1,800 active;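 active = mean inhibition across replicates above the hit cutoff set in the primary screen, cut at about 30% in these data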
SIAE confirm: human SIAE inhibitors, retest, confirmation, biochemical, fluorescence polarization, FP-Rh probe, triplicate | shares compounds with SIAE primary | SIAE FP-Rh activity-based probe | inhibition, % at 9.66 µM | 13% of 2,300 active | AID 1117263, 2014;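 active = mean inhibition of the replicates above the hit cutoff set in the primary screen, cut at about 17% in these data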;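 also: inhibitors lower polarization as more probe stays unbound to SIAE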
A number is an active result; . = inactive; / = no result given. Most compounds without a hit are left out; they make up all but 1.8% or so of the library.

SMILES	Tn7 DDE FP	DDE Tn6 FP inh	SIAE primary	ABHD4 inh	HTRA1 inh	TCR CD3 inh	ABHD4 confirm	others
OC1CN2CCCC(O)C2C1O (stereo not given)	.	.	.	.	/	.	/
Cc1ccc2nc(-c3ccc(CN4CCC(n5nnc6ccccc65)CC4)cc3)c(-c3ccccc3)nc2c1	.	.	.	.	/	.	/
NP(=O)(OCC(F)(F)F)Oc1ccc(Cl)cc1 (stereo not given)	.	.	20	.	.	.	/	SIAE confirm=.
CCCCN1C(=N)C(CC)(CC)C(=O)NC1=O	.	.	21	.	.	.	/	SIAE confirm=.
O=C1C(Cl)=CC(=Nc2ccc(O)cc2)C=C1Cl	.	.	21	32	.	.	58
O=[N+]([O-])c1cc(S(=O)(=O)c2ccc(O)c([N+](=O)[O-])c2)ccc1O	.	.	.	40	.	.	31
C[C@H]1CNCCN1c1ccc(N2CC[C@@H](O)C2)c(C#N)c1	.	.	.	.	/	.	/
COc1cc(O)c2c(c1)/C=C/C[C@H](O)[C@H](O)[C@@H](O)/C=C/C[C@H](C)OC2=O	.	.	.	.	/	/	/
c1ccc(-c2ccc3c(c2)CNCc2cnnn2-3)cc1	.	.	.	.	/	.	/
Cc1cc(N2CCNC[C@@H]2C)ccc1N1CC[C@@H](O)C1	.	.	.	.	/	.	/
Nc1c(Br)cc2c3c(cccc13)-c1ccccc1-2	.	.	.	55	/	.	57
O=C(O)c1cc2ccccc2n1C1CCN(Cc2ccccc2)CC1	.	.	.	.	/	/	/
FC(F)(F)c1ccc(-c2ccc3c(c2)CNCc2cnnn2-3)cc1	.	.	.	34	/	.	.
COc1ccc(Cn2c(O)c(/C=N/NC(=O)c3ccccc3O)c(=O)[nH]c2=O)cc1	.	.	.	30	.	.	38
NP(=O)(OCCCCc1ccccc1)Oc1ccccc1Cl (stereo not given)	.	.	43	.	.	.	/	SIAE confirm=38
Cn1c(CN2CCN(C(=O)COc3ccccc3)CC2)nc2cc([N+](=O)[O-])ccc21	.	.	151	.	.	.	/	SIAE confirm=.
NC(Cc1ccccc1)[P+](=O)O (stereo not given)	.	.	.	.	/	/	/
CCC(C#N)(CC)P(=S)(c1ccccc1)c1ccccc1	.	16	.	.	.	.	/	Tn6 DDE ctr=.;DDE Tn6 confirm=.
C[C@]12CCC3C(CC[C@H]4C[C@@H](O)CC[C@]34C)C1C[C@@H](O)[C@]2(C)O (stereo not given in full)	.	.	.	.	.	.	/
CCC1(CC)C(=N)N(C)C(=O)NC1=O	.	.	.	.	.	.	/
O=c1[nH]c(=O)n(C2CCCCC2)c(O)c1C=Nc1ccc(N2CCOCC2)cc1	.	.	.	.	.	.	/
NP(=O)(Oc1ccccc1Cl)Oc1ccccc1Cl	.	.	.	.	.	.	/
CC(C)(C)OC(=O)NCCCCC(N)[P+](=O)O (stereo not given)	.	.	.	.	/	/	/
N#Cc1ccc(NC(=S)N2Cc3ccc(Br)cc3-n3nncc3C2)cc1	.	.	.	.	/	.	/
c1ccc2c(c1)-c1cccc3cccc-2c13	.	.	.	.	.	.	/
SMILES	Tn7 DDE FP	DDE Tn6 FP inh	SIAE primary	ABHD4 inh	HTRA1 inh	TCR CD3 inh	ABHD4 confirm	others
O=C(N/N=C/c1c(O)n(Cc2ccc(F)cc2)c(=O)[nH]c1=O)c1ccccc1O	.	.	.	34	.	.	52
Cc1cccc2nc(-c3ccccc3)c(-c3ccc(CN4CCC(n5c(=O)[nH]c6cc(Cl)ccc65)CC4)cc3)nc12	.	.	.	.	/	.	/
O=C(NC1CCCCC1)Oc1cc2oc(=O)sc2cc1Cl	.	.	.	31	.	.	.
O=C(NCCN1CCC2(CC1)C(=O)NCN2c1ccccc1)c1ccccc1C(F)(F)F	.	.	.	.	/	.	/
O=C(N/N=C/c1c(O)n(Cc2ccccc2)c(=O)[nH]c1=O)c1ccccc1O	.	.	28	61	.	74	38	SIAE confirm=.
O=[N+]([O-])c1cccc(O)c1	.	.	.	.	.	.	/
Cc1[nH]c2ccc(OC(F)(F)F)cc2c1CCNCc1ccc(Cl)cc1	.	.	.	42	.	.	31
Cc1ccccc1-n1c(O)c(C=Nc2ccc3c(c2)OCO3)c(=O)[nH]c1=O	.	.	.	.	.	.	/
CC(=O)N1c2ccccc2C(c2ccccc2)=NCC1C(=O)NCc1ccccc1 (stereo not given)	.	.	.	.	/	/	/
CC1CC(OP(O)(=S)c2ccc(N(C)C)cc2NC(=O)c2cccs2)CC(C)(C)C1 (stereo not given)	.	.	.	41	.	.	50
CCN(CC)c1ccc(N=Cc2c(O)n(-c3ccccc3C)c(=O)[nH]c2=O)cc1	.	.	.	64	60	.	.
CCOC(=O)[C@@]1(C#N)[C@@H]2C=CC(C(N)=O)=CN2[C@@H](C(N)=O)[C@@H]1c1cccc(Cl)c1	.	.	21	.	.	.	/	SIAE confirm=.
C(#CCN1CCCCC1)COCc1ccccc1	.	.	21	.	.	.	/	SIAE confirm=.
C[C@]12CCC3C(CC[C@H]4C[C@@H](O)CC[C@]34C)C1CC[C@@]2(O)C(F)(F)F (stereo not given in full)	.	16	.	.	/	.	/	Tn6 DDE ctr=.;DDE Tn6 confirm=.
C=CCn1c(O)c(C(C)=Nc2ccc(N(CC)CC)cc2)c(=O)[nH]c1=O	.	.	.	39	.	.	.
O=c1[nH]c(=S)n(-c2ccc(Cl)cc2)c(O)c1C=Nc1ccc(N2CCOCC2)cc1	.	.	.	40	.	.	.

Source: PubChem (The Scripps Research Institute Molecular Screening Center)
